# Square brackets hold non-standard residues; d marks the D form. Peptide text beside a SMILES is read from it. * marks the point of attachment. NH(9-Et-carbazol-3-yl) = CCn1c2ccccc2c2cc(N*)ccc21; X1 = O=C(C(O)C(O)C(O)C(O)CO)*; Boc = CC(C)(C)OC(=O)*; Sar = CNCC(=O)O
# Columns and labels:
# Plasmodium falciparum [1] = test: Inhibitory activity against Plasmodium falciparum 68 neutral proteinase; assay type: functional; details: read-out: I50
# Procedure, shortened: (§1)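 Purified Pf 68 proteinase (FcR-3 schizonts; chromatofocusing then gel filtration; 20 μL extract). Inhibitors at 0.005-1 mM preincubated with 0.19 mM GlcA-Val-Leu-Gly-Lys-AEC in 50 mM Tris-HCl pH 7.4, then 30 min at 37 °C. Released AEC extracted into ethyl acetate, fluorescence read at ex 370/em 430 nm. Enzyme-free control for each inhibitor. I50 read from the activity-versus-concentration plot.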
# Plasmodium falciparum [2] = test: Inhibitory activity against Plasmodium falciparum 68 neutral proteinase.; assay type: functional; procedure, shortened: as §1
# Plasmodium falciparum [3] = test: In vitro inhibition of Plasmodium falciparum 68 neutral proteinase activity by reinvasion of red blood cells; assay type: functional, organism-based
# Procedure, shortened: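 Synchronized schizonts (44-48 h) from a 4-h synchronized culture, collected by Plasmagel, added to washed healthy erythrocytes at 5% hematocrit to 4-5% parasitemia, with peptide in complete medium with 5% serum. Incubated 4-6 h in a candle jar. New rings counted on Giemsa smears (5000 RBC). Inhibition = 100 − (R/R0 × 100). IC50 from 6-h runs, 5% initial segmenters, triplicate.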
# Plasmodium falciparum [4] = test: Relative rate of hydrolysis by Plasmodium falciparum 68 neutral proteinase; assay type: functional
# Procedure, shortened: (§2)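 Pf 68 proteinase purified from FcR-3 schizonts, incubated with peptidyl-AEC substrates (0.5-2.0 mM) in 50 mM Tris-HCl pH 7.4, 30 min at 37 °C. Free AEC extracted into ethyl acetate, fluorescence read at ex 370/em 430 nm. A 10 μg/mL trypsin total-release digest served as reference. Km and rates from Lineweaver-Burk plots; Vrel is the rate relative to S-1.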
# Plasmodium falciparum [5] = test: Substrate affinity for Plasmodium falciparum 68 neutral proteinase.; assay type: functional; procedure, shortened: as §2
# Plasmodium falciparum [6] = test: Reaction velocity for Plasmodium falciparum 68 neutral proteinase.; assay type: functional; procedure, shortened: as §2
SMILES,IC50 (Plasmodium falciparum [1]),Ki (Plasmodium falciparum [2]),IC50 (Plasmodium falciparum [3]),Vrel (Plasmodium falciparum [4]),Km (Plasmodium falciparum [5]),Vm (Plasmodium falciparum [6])
CC(C)C[C@H](NC(=O)[C@@H](NC(=O)[C@H](O)[C@@H](O)[C@H](O)[C@H](O)CO)C(C)C)C(=O)N(C)CC(=O)N[C@@H](CCCN=C(N)N)C(=O)N(C)CC(=O)O,2000 µM,2500 µM,–,–,–,–
CC(C)C[C@H](NC(=O)[C@@H](NC(=O)[C@H](O)[C@@H](O)[C@H](O)[C@H](O)CO)C(C)C)C(=O)NCC(=O)N[C@@H](CCCCN)C(=O)O,> 2000 µM,> 2500 µM,> 10000 µM,–,–,–
CC(C)C[C@H](NC(=O)[C@@H](NC(=O)[C@H](O)[C@@H](O)[C@H](O)[C@H](O)CO)C(C)C)C(=O)NCC(=O)N[C@@H](CCCN=C(N)N)C(=O)N(C)CC(=O)O,1000 µM,1220 µM,–,–,–,–
CCn1c2ccccc2c2cc(NC(=O)[C@H](CCCN=C(N)N)NC(=O)CNC(=O)[C@H](CO)NC(=O)C(O)C(O)C(O)C(O)CO)ccc21 (some centres not stated),–,–,–,<3,> 10000 µM,–
CCn1c2ccccc2c2cc(NC(=O)[C@H](CCCCN)NC(=O)CNC(=O)[C@H](CO)NC(=O)C(O)C(O)C(O)C(O)CO)ccc21 (some centres not stated),–,–,–,140,730 µM,–
CCn1c2ccccc2c2cc(NC(=O)[C@H](CCCCN)NC(=O)CNC[C@@H](NC(=O)C(O)C(O)C(O)C(O)CO)C(C)O)ccc21 (some centres not stated),–,–,–,23,5600 µM,–
CC[C@H](C)[C@H](NC(=O)C(O)C(O)C(O)C(O)CO)C(=O)N[C@H](C(=O)NCC(=O)N[C@@H](CCCCN)C(=O)Nc1ccc2c(c1)c1ccccc1n2CC)C(C)C (some centres not stated) (X1-IVGK-{NH(9-Et-carbazol-3-yl)}),–,–,–,43,950 µM,–
CCn1c2ccccc2c2cc(NC(=O)[C@H](CCCCN)NC(=O)CNC(=O)[C@H](CC(C)C)NC(=O)[C@H](CO)NC(=O)C(O)C(O)C(O)C(O)CO)ccc21 (some centres not stated) (X1-SLGK-{NH(9-Et-carbazol-3-yl)}),–,–,–,17,1140 µM,–
CCn1c2ccccc2c2cc(NC(=O)[C@H](CCCCN)NC(=O)CNC(=O)[C@@H](NC(=O)[C@@H](NC(=O)C(O)C(O)C(O)C(O)CO)C(C)C)[C@@H](C)O)ccc21 (some centres not stated) (X1-VTGK-{NH(9-Et-carbazol-3-yl)}),–,–,–,26,1250 µM,–
CC(C)C[C@H](NC(=O)[C@@H](NC(=O)[C@H](O)[C@@H](O)[C@H](O)[C@H](O)CO)C(C)C)C(=O)NCC(=O)N[C@@H](CCCCN)C(=O)NC(CO)CO,1500 µM,1460 µM,–,–,–,–
CCNC(=O)[C@H](CCCCN)NC(=O)CNC(=O)[C@H](CC(C)C)NC(=O)[C@@H](NC(=O)[C@H](O)[C@@H](O)[C@H](O)[C@H](O)CO)C(C)C,470 µM,480 µM,900 µM,–,–,–
CC[C@H](C)[C@H](NC(=O)C(O)C(O)C(O)C(O)CO)C(=O)N[C@H](CNCC(=O)N[C@@H](CCCN=C(N)N)C(=O)Nc1ccc2c(c1)c1ccccc1n2CC)C(C)C (some centres not stated),–,–,–,3,6250 µM,–
CC(C)C[C@H](NC(=O)[C@@H](NC(=O)[C@H](O)[C@@H](O)[C@H](O)[C@H](O)CO)C(C)C)C(=O)NCC(=O)N[C@@H](CCCCN)C(=O)N1CCC[C@H]1C(=O)O,> 2000 µM,> 2500 µM,–,–,–,–
CCN(CC)C(=O)[C@H](CCCCN)NC(=O)CNC(=O)[C@H](CC(C)C)NC(=O)[C@@H](NC(=O)[C@H](O)[C@@H](O)[C@H](O)[C@H](O)CO)C(C)C,> 2000 µM,> 2500 µM,> 10000 µM,–,–,–
CCNC(=O)CNC(=O)[C@H](CCCN=C(N)N)NC(=O)[C@@H]1CCCN1C(=O)[C@H](CC(=O)O)NC(=O)OC(C)(C)C (Boc-DPRG-NHEt),> 2000 µM,> 2500 µM,–,–,–,–
CCn1c2ccccc2c2cc(NC(=O)[C@H](CCCCN)NC(=O)CNC[C@H](CC(C)C)NC(=O)[C@H](N)C(C)C)ccc21,–,–,–,<3,> 10000 µM,–
CCNC(=O)[C@H](C)NC(=O)CNC(=O)[C@H](CC(C)C)NC(=O)[C@@H](NC(=O)[C@H](O)[C@@H](O)[C@H](O)[C@H](O)CO)C(C)C,> 2000 µM,> 2500 µM,> 10000 µM,–,–,–
CCn1c2ccccc2c2cc(NC(=O)[C@H](CCCCN)NC(=O)CNC(=O)[C@H](CC(C)C)NC(=O)[C@@H](NC(=O)C(O)C(O)C(O)C(O)CO)[C@@H](C)O)ccc21 (some centres not stated) (X1-TLGK-{NH(9-Et-carbazol-3-yl)}),–,–,–,74,770 µM,–
CCn1c2ccccc2c2cc(NC(=O)[C@H](CCCCN)NC(=O)CNC(=O)[C@H](CC(C)C)NC(=O)[C@@H](NC(=O)OC(C)(C)C)C(C)C)ccc21 (Boc-VLGK-{NH(9-Et-carbazol-3-yl)}),–,–,–,11,1140 µM,–
CCNC(=O)CNC(=O)[C@H](CCCN=C(N)N)NC(=O)[C@H](Cc1ccccc1)NC(=O)[C@H](CC(=O)O)NC(C)=O (Ac-DFRG-NHEt),–,> 2500 µM,> 10000 µM,–,–,–
CCn1c2ccccc2c2cc(NC(=O)[C@H](CCCCN)NC(=O)CNC(=O)[C@H](COC(=O)c3ccccc3)NC(=O)C(O)C(O)C(O)C(O)CO)ccc21 (some centres not stated),–,–,–,<3,> 10000 µM,–
CCn1c2ccccc2c2cc(NC(=O)[C@H](CCCCN)NC(=O)CNC(=O)[C@H](CC(C)C)NC(=O)[C@@H](NC(=O)C(O)C(O)C(O)C(O)CO)C(C)C)ccc21 (some centres not stated) (X1-VLGK-{NH(9-Et-carbazol-3-yl)}),–,–,–,100,380 µM,35 uM ml-1
CC(C)C[C@H](NC(=O)[C@@H](NC(=O)[C@H](O)[C@@H](O)[C@H](O)[C@H](O)CO)C(C)C)C(=O)NCC(=O)N[C@@H](CCCCN)C(=O)N(C)CC(=O)O,320 µM,250 µM,–,–,–,–
CCn1c2ccccc2c2cc(NC(=O)[C@H](CCCCN)NC(=O)[C@H](C)NC(=O)[C@H](C)NC(=O)[C@H](C)NC(=O)C(O)C(O)C(O)C(O)CO)ccc21 (some centres not stated) (X1-AAAK-{NH(9-Et-carbazol-3-yl)}),–,–,–,29,5000 µM,–
CCn1c2ccccc2c2cc(NC(=O)[C@H](CCCN=C(N)N)NC(=O)CNC(=O)[C@H](CC(C)C)NC(=O)[C@@H](NC(=O)C(O)C(O)C(O)C(O)CO)C(C)C)ccc21 (some centres not stated) (X1-VLGR-{NH(9-Et-carbazol-3-yl)}),–,–,–,89,400 µM,–
CCn1c2ccccc2c2cc(NC(=O)[C@H](CCCCN)NC(=O)CN(C)C(=O)[C@H](CC(C)C)NC(=O)[C@@H](NC(=O)C(O)C(O)C(O)C(O)CO)C(C)C)ccc21 (some centres not stated) (X1-VL[Sar]K-{NH(9-Et-carbazol-3-yl)}),–,–,–,80,1670 µM,–

# — ChEMBL document CHEMBL1125768, “Peptide derivatives specific for a Plasmodium falciparum proteinase inhibit the human erythrocyte invasion by merozoites” (J Med Chem, 1991)
